Wee1 degr inh: blocks degradation of human Wee1 kinase; P30291; HeLa Luc-Wee1K328M stability, luciferase luminescence; 100% = proteasome inhibitor MG132 effect; reporter increase, % at 5 µM; 1.2% of 220,000 active;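 active = activation above the mean of all tested compounds plus 3 SD, set per screening run, cut at about 8.8% in these data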;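 also: cells exposed to compound for 20 h before luminescence read; 0% = DMSO alone and 100% = MG132 at 30 µM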
Target sequence (P30291 whole entry K328M): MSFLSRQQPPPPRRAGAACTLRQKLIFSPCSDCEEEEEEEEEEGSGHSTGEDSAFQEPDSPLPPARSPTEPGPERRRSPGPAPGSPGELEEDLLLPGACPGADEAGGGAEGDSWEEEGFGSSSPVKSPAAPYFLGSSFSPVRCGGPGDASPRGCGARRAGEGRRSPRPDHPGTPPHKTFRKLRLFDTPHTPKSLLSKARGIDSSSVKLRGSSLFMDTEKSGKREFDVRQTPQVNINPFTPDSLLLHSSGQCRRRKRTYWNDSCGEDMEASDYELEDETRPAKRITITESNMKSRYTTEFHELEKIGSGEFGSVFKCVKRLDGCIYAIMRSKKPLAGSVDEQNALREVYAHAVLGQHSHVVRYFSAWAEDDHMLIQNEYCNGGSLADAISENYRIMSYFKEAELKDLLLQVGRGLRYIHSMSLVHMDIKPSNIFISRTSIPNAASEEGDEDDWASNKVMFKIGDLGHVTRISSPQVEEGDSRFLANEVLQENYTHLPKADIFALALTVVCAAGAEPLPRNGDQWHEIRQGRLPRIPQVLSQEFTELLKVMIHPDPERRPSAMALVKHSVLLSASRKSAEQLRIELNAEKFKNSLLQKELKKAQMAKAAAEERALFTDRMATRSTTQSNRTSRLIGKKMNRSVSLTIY
p97 ATPase inh: blocks human p97 ATPase activity; recombinant p97 ATPase, Kinase-Glo ATP luminescence, 3 h; inhibition, % at 8 µM; 0.42% of 220,000 active; in the data active = inhibition above about 15%;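 also: 0% = DMSO vehicle and 100% = wells lacking enzyme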
APP 5'UTR act: APP 5'UTR luciferase reporter activation; 1% of 190,000 active; SH-SY5Y APP 5'UTR luciferase reporter, luminescence; zero percent = DMSO vehicle wells; activation, % at 2 µM; AID 1276;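 active = activation above a set limit, based on mean plus 3 SD of controls, cut at about 140% in these data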
NF-kB expr up: raises NF-kB expression in human neuronal cells. NF-kB reporter expression; active compounds read high. fold change at 12.5 µM. 1.6% of 190,000 active; in the data active = fold change above about 3.3
MDM2 E3 inh: blocks human Mdm2 ubiquitin ligase activity; 0.11% of 210,000 active; Q00987; AID 1230; cell-based MDM2 ubiquitination luciferase reporter, 2 h; 0 = plate control, 100 = twice control, blank-subtracted; signal enhancement, % at 5 µM;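 active = signal enhancement of 30% or more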;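 also: luminescence tracks abundance of the self-degrading MDM2-luciferase fusion protein; higher signal means inhibition of MDM2 E3 ligase activity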
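Buffer or medium: Cells held in DMEM | Assay system: Stable mammalian line carrying autodegrading MDM2–luciferase fusion reporter | Quantity: 2000 cells/well | Times: 4 h settle plus 2 h compound, 37 °C | Doses: One concentration, 5 µM, with 0.2% DMSO | Technique: Luminescence with SteadyLite reagent, 15 min at room temperature | Benchmarks: Plate controls and plate blanks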
STAT1 act: increases IFN-gamma driven STAT1 reporter signal. NIH 3T3 STAT1-luciferase reporter, luminescence; 100% = IFN-gamma alone, no compound. activation (% of control), % at 5.5 µM. 2.6% of 200,000 active. AID 932;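 active = activation above the screen-wide mean activation plus 3 SD, cut at about 130% in these data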;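 also: raw ratio to IFN-gamma control signal so 100% means no change and 0% no light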
STAT1 act conf: confirmation of STAT1 signaling activators. shares compounds with STAT1 act. NIH 3T3 STAT1-luciferase reporter, IFN-gamma potentiation, luminescence; 100% = IFN-gamma EC80 alone, no compound. activation (% of control), % at 5.7 µM. 97% of 1,200 active. AID 1262;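 active = activation above a set limit carried over from the earlier primary STAT1 screen, cut at about 140% in these data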;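 also: simple ratio to median IFN-gamma plus DMSO wells so 0% means no light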
NFkB act: counter-screen for STAT1 activators: NF-kappaB activation. HEK293T NF-kB luciferase reporter, TNF-alpha stimulated, luminescence; 100% = TNF-alpha with vehicle only. 43% of 1,200 active. AID 1306. activation (% of control), % at 5.7 µM. shares compounds with STAT1 act;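 active = activation above the mean of solvent-only control wells plus 3 SD, set per campaign, cut at about 130% in these data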;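 also: TNF-alpha given at a submaximal dose yielding about 80% of full reporter signal; values are well signal over median control so 100% means no change and 0% no light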
STAT3 act 2: human STAT3 activation in STAT1 activator counter-screen; activation (% of control), % at 5.7 µM; shares compounds with STAT1 act; U3A cells STAT3-luciferase reporter, IL-6, luminescence; cells lack STAT1; 100 = IL-6 alone, no compound effect; AID 1316; 46% of 1,200 active;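 active = activation above the solvent-only control well mean plus 3 SD, set per plate batch, cut at about 110% in these data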;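 also: 0% = no luminescence and 100% = median IL-6 plus DMSO wells; higher means more STAT3 reporter activation so hits are non-selective activators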
Wee1 stab conf: confirmation of human Wee1 degradation inhibitors; shares compounds with Wee1 degr inh; HeLa Luc-Wee1K328M degradation, luminescence; vehicle 0%, proteasome-blocked wells 100%; activation, % at 5 µM; 4% of 1,100 active; AID 1410; in the data active = activation above about 8.9%
An asterisk follows results filed as active; . = no result given. Most compounds without a hit are left out; they make up all but 4.6% or so of the library.

SMILES	Wee1 degr inh	p97 ATPase inh	APP 5'UTR act	NF-kB expr up	MDM2 E3 inh	STAT1 act	STAT1 act conf	NFkB act	STAT3 act 2	Wee1 stab conf
Cc1nc(NC(=O)c2ccc3c(c2)OCO3)ccc1Br	18.7*	-1.6	105.9	3.98*	-16.6	155.7*	169.4*	127.0	97.1	1.0
COc1ccc(C2CC(c3ccc4ccccc4c3)=NN2C(=O)COC(=O)C2CCC(=O)N2)cc1 (centres undefined)	14.2*	1.8	257.6*	1.63	-8.2	183.3*	246.9*	148.4*	129.2*	7.9
Cc1ccc(Nc2nc(-c3ccncc3)cs2)cc1	18.3*	-0.6	128.8	2.9	-10.9	174.6*	214.6*	137.0*	125.9*	7.5
Cc1ccc(NC(=O)c2cc3c(s2)CCCC3)cc1	16.1*	-7.2	119.2	8.81*	-7.4	160.4*	202.5*	153.8*	105.1	2.4
O=C(NNC(=O)c1cccc(Br)c1)Nc1ccc(Cl)cc1	-1.9	2.5	23.7	1.01	3.5	103.4	.	.	.	.
COC(=O)c1ccc(NC(=O)Cc2ccc(C)cc2)cc1	-2.7	-1.5	21.0	1.24	-16.1	100.8	.	.	.	.
OC(CSc1ccc(F)cc1)CN1CCN(c2ccccc2)CC1 (centres undefined)	-1.8	-3.5	19.9	1.02	0.9	96.0	.	.	.	.
Cc1ccc(NC(=O)c2scc3c2CCCC3)cc1	11.7*	-9.3	195.1*	9.51*	-56.7	155.0*	252.0*	126.4	101.7	-2.0
COc1ccccc1NC(=O)c1ccc(-n2cccn2)nc1	1.6	-6.0	12.4	1.27	-11.9	95.3	.	.	.	.
O=C(CN1C(=O)CCC1=O)Nc1ccc(Cc2ccc(NC(=O)CN3C(=O)CCC3=O)cc2)cc1	-3.2	4.3	24.7	0.9	-22.6	101.7	.	.	.	.
Cc1ccc(Nc2cc(C)nn2-c2nc(C)cc(=O)[nH]2)cc1	128.8*	2.0	-92.1	0.14	-12.3	232.2*	181.3*	167.2*	87.8	122.7*
COc1ccc(-c2cc(=NC(CC(C)C)C(=O)O)c3cc(C)ccc3o2)cc1 (centres undefined)	11.8*	-9.3	126.1	4.33*	3.0	155.7*	143.8*	135.7*	107.9	-0.8
CC(=O)Nc1cccc(-c2csc(Nc3ncccn3)n2)c1	13.3*	-2.5	135.1*	1.72	-16.6	252.3*	304.0*	130.3	112.9*	5.2
COC(=O)Nc1[nH]ncc1[N+](=O)[O-]	8.2	5.3	12.8	1.03	-1.5	98.2	.	.	.	.
O=C(Nc1cccc([N+](=O)[O-])c1)Nc1ccc2c(c1)OCCO2	16.7*	1.6	127.4	3.57*	-8.3	155.7*	195.5*	137.1*	136.3*	3.5
O=S1(=O)C[C@H]2NC(=S)N(c3ccccc3)[C@H]2C1	-2.2	0.6	5.4	1.12	-20.1	94.3	.	.	.	.
CCc1ccc(N2C(=O)CC(N3CCN(Cc4ccc5c(c4)OCO5)CC3)C2=O)cc1 (centres undefined)	-0.1	-0.2	-17.9	1.51	-7.9	100.9	.	.	.	.
O=C1c2nc3ccccn3c2C(=O)N1Cc1ccccc1	-3.3	-2.0	21.4	0.97	-11.9	101.3	.	.	.	.
COc1ccc(NC(=O)/C(Cl)=C(/Cl)S(=O)Cc2ccccc2)cn1 (centres undefined)	16.6*	11.5	.	0.18	-5.4	203.8*	335.6*	48.2	105.3	24.6*
Cc1c(C(=O)NCCSCc2cccc(C(F)(F)F)c2)cnn1-c1ccc(F)cc1	-1.1	-0.3	.	.	-18.2	.	.	.	.	.
